Measurements taken from ChEMBL document CHEMBL1124279, “N,N-Dialkylated monophenolic trans-2-phenylcyclopropylamines: novel central 5-hydroxytryptamine receptor agonists” (J Med Chem, 1988).

Key:
[1] = molecular target: T1, Serotonin (5-HT) receptor (Rattus norvegicus) (UniProt P35563+P35365+P32305+P31388+Q9JJ16+P28564+P30994+Q62758+P08909+P14842+P30940+P35364+P19327+P28565); experiment: Evaluated for receptor mediated feedback inhibition of 5-HTP formation in hemisphere of rat brain when administered subcutaneously; format: functional
How it was run: (§1)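 Reserpinized male Sprague-Dawley rats (200–300 g), compounds in saline (occasionally a few drops of glacial acetic acid and/or warming), near-neutral pH, given sc at 5 or 10 mL/kg. Reserpine was in acetic acid/5.5% glucose. 5-HTP formation was measured in the brain part. The ED50 is the dose giving a half-maximal decrease, from dose-response curves of four to six doses (n = 3-4).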

[2] = molecular target: T1, Serotonin (5-HT) receptor (Rattus norvegicus); experiment: Evaluated for receptor mediated feedback inhibition of 5-HTP formation in striatum tissue of rat brain when administered subcutaneously; format: functional, tissue-based; how it was run: as §1
[3] = molecular target: T1, Serotonin (5-HT) receptor (Rattus norvegicus); experiment: Evaluated for receptor mediated feedback inhibition of 5-HTP formation in limbic tissue of rat brain when administered subcutaneously; format: functional, tissue-based; details: Limbic system; how it was run: as §1

Row | SMILES | ED50 [1] | ED50 [2] | ED50 [3]
1 | CCCN(CCC)C1CC1c1ccccc1O (stereo in doubt; 8) | 0.36 µmol/kg | 0.36 µmol/kg | 0.41 µmol/kg
2 | CCCN(CCC)C1CC1c1ccccc1OC (stereo not given) | 0.72 µmol/kg |  | 0.93 µmol/kg
3 | CCN(CC)C1CC1c1cccc(O)c1 (stereo not given) | 0.4 µmol/kg | 0.32 µmol/kg | 0.34 µmol/kg
4 | CCN(CC)C1CC1c1ccccc1O (stereo not given) | 0.8 µmol/kg | 1.2 µmol/kg | 0.82 µmol/kg
5 | CCCN(CCC)C1CC1c1ccccc1O (single isomer, unassigned; (-)) | 0.38 µmol/kg | 0.26 µmol/kg | 0.28 µmol/kg
6 | CCCN(CCC)C1CC1c1ccccc1O (single isomer, unassigned; (+)) | > 50 µmol/kg | 14.5 µmol/kg | > 50 µmol/kg
7 | CCCN(CCC)C1CC1c1cccc(OC)c1 (stereo not given) | 1.43 µmol/kg | 1.17 µmol/kg | 2.06 µmol/kg
8 | CCCCN(CCCC)C1CC1c1cccc(O)c1 (stereo not given) | > 50 µmol/kg | > 50 µmol/kg | > 50 µmol/kg
9 | CCCN(CCC)C1CC1c1ccc(O)cc1 (stereo not given) | > 50 µmol/kg | > 50 µmol/kg | > 50 µmol/kg
10 | CCCN(CCC)C1CC1c1cccc(O)c1 (single isomer, unassigned; (-)) | 0.35 µmol/kg | 0.28 µmol/kg | 0.34 µmol/kg
11 | CCCN(CCC)C1CC1c1cccc(O)c1 (stereo in doubt; 18) | 0.58 µmol/kg | 0.47 µmol/kg | 0.66 µmol/kg
12 | CCCCN(CCCC)C1CC1c1ccccc1O (stereo not given) | > 50 µmol/kg | > 50 µmol/kg | > 50 µmol/kg
13 | CCCN(CCC)[C@@H]1CCc2cccc(O)c2C1 | 0.077 µmol/kg | 0.065 µmol/kg | 0.061 µmol/kg
14 | CN(C)C1CC1c1cccc(O)c1 (stereo not given) | 25.1 µmol/kg | 8.59 µmol/kg | 10.8 µmol/kg
15 | CCCN(CCC)C1CC1c1ccc(O)c(O)c1 (stereo not given) | > 50 µmol/kg | > 50 µmol/kg | > 50 µmol/kg
16 | CN(C)C1CC1c1ccccc1O (stereo not given) | 9.31 µmol/kg | 3.45 µmol/kg | 6.2 µmol/kg
17 | CCCN(CCC)C1CC1c1cccc(O)c1 (stereo in doubt; (+)-18) | > 50 µmol/kg | > 50 µmol/kg | > 50 µmol/kg
